CSC inhib: cancer stem cell viability inhibitors, primary screen, luminescence; cancer stem cell-like cells viability; inhibition, % at 7.5 µM; 300,000 tested, 1.1% active; in the data active means inhibition above about 75%; inconclusive means no clear call, values can overlap the other calls; tested in HMLE shEcad cells
CHOP UPR activ: activators of apoptotic CHOP UPR arm, primary screen, cell-based, CHO-CHOP luciferase reporter, luminescence, uHTS; activation, % at 10 µM; 330,000 tested, 0.34% active; UPR activation; percent of tunicamycin response over DMSO baseline;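 active means at 10 µM dose, activation of 40% or more, normalized to positive control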;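 further: 100% = tunicamycin at 10 µg/mL and 0% = DMSO alone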
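Assay system: CHO-CHOP cells, stable luciferase reporter of PERK-eIF2a-CHOP signalling / Buffer or medium: F12 plus 10% serum / Compound dosing: one dose, 10 µM in 0.5% DMSO / Times: 6 h compound treatment, 37 °C / Technique: luciferase luminescence / Read-out: % reporter activation, DMSO baseline versus tunicamycin full activation / Benchmarks: tunicamycin and DMSO controls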
Mdm2 MdmX PPI: inhibitors of human Mdm2-MdmX association, primary screen, cell-based, luminescence, split luciferase, SaOS-2, uHTS; Protein Mdm4 (Homo sapiens) + E3 ubiquitin-protein ligase Mdm2 (Homo sapiens), …; SaOS-2 split-luciferase Mdm2/MdmX complementation; inhibition, % at 8 µM; 330,000 tested, 3% active; AID 485346, 2010;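 active means inhibition of at least 50% at 8 µM in the primary screen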
Target sequence (O15151 whole entry, looked up): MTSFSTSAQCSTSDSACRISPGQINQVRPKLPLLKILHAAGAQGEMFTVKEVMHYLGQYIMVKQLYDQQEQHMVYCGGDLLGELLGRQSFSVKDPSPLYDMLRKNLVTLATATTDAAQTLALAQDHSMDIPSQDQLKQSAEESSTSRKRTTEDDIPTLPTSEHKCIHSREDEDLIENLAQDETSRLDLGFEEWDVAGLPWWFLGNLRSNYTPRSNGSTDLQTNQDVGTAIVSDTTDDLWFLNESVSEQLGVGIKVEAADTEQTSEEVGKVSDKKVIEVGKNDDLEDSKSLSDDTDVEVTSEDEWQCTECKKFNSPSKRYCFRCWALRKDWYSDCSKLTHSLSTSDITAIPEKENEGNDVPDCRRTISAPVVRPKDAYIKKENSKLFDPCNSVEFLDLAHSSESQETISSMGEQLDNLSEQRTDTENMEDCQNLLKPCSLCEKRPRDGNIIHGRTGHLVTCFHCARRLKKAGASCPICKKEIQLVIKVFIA
Target sequence (Q00987 whole entry, looked up): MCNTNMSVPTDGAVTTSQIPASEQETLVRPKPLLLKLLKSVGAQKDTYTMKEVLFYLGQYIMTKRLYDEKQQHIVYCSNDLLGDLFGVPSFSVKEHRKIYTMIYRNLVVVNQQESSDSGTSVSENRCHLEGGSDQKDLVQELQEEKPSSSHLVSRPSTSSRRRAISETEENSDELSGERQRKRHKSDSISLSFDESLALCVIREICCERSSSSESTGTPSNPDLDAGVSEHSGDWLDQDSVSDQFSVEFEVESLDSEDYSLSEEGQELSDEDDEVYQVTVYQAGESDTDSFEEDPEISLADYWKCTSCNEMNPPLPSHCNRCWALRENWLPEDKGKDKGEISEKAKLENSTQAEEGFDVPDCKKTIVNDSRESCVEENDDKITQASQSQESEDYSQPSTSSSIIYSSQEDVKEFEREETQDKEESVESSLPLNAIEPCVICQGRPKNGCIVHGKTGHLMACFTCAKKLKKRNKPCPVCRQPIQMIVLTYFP
SKKanGAS inh: S. pyogenes SKKanGAS growth inhibitors in kanamycin, primary screen, streptokinase expression inhibitor project, SKKanGAS strain, BacTiter-Glo luminescence | 300,000 tested, 1.3% active | 6 h | inhibition, % at 7.5 µM;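 active means mean replicate score, as percent of positive control median, at least 50; inconclusive means mean below 50 but one replicate at or above 50; inactive means mean and every replicate below 50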;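 further: strain carries kanamycin resistance gene driven by streptokinase promoter and grows in 40 µg/ml kanamycin; loss of luminescence reflects streptokinase promoter inhibition or plain growth inhibition; 0% = median of DMSO wells and 100% = positive control at its reference dose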
Beta apoptosis: inhibitors of cytokine-induced beta cell apoptosis, primary screen, luminescence; INS-1E cytokine-induced death, ATP luminescence, 48 h; percent of positive-control rescue, neutral wells zero; 300,000 tested, 0.8% active; protection from apoptosis, % (concentration not given with the values);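 active means Every replicate reaches about 75%, or at least half do and their mean reaches it too, limit read from the data; inconclusive means At least half of replicates reach the limit but their mean does not; inactive means Under half of replicates reach the limit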;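 further: 0% = cytokine-treated negative control wells and 100% = positive control rescue; higher means more ATP so stronger rescue from cytokine killing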
UPR XBP1 act: activators of adaptive XBP1 UPR arm, primary screen, cell-based, CHO-XBP1 luciferase reporter, luminescence, uHTS. IRE1-XBP1 UPR activation; percent of tunicamycin response, DMSO as zero. 330,000 tested, 0.33% active. activation, % at 20 µM;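 active means versus positive control, 20 µM dose yields 30% or more activation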;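 further: 100% = tunicamycin at 10 µg/mL and 0% = DMSO only wells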
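assay system = CHO-XBP1 luciferase reporter cells | amount = 1000 cells/well | buffer or medium = F12 plus 10% FBS | compound dosing = single point, 20 µM final compound, 1% DMSO | incubation = 16-18 h cell attachment at 37 °C, then 6 h compound exposure | detection = Steady-Glo luminescence read | controls = tunicamycin 10 µg/mL and vehicle-only wells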
Mdm2 MdmX conf: Mdm2-MdmX complex disruptors, retested hits, confirmation, luminescence, single concentration; shares compounds with Mdm2 MdmX PPI; Mdm2-MdmX binding, luminescent assay; inhibition, % at 8 µM; 10,000 tested, 55% active; in the data active means inhibition above about 40%
FLuc counter: full-length luciferase signal inhibition, confirmation, counter-screen for Mdm2/MdmX interaction inhibitor project, cell-based, single concentration, SaOS-2 | shares compounds with Mdm2 MdmX PPI | SaOS-2 full-length luciferase counterscreen, luminescence | inhibition, % at 8 µM | 6,200 tested, 77% active | AID 504607, 2011;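 active means mean inhibition at 8 µM reaching about 37%, which flags the compound as non-specific, limit read from the data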;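 further: p53-null SaOS-2 cells with luciferase driven by a doxycycline-inducible promoter; compound on cells about two nights before reading with doxycycline added after day one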
The depositor's hits bear a star; ? = inconclusive; . = no result shown. Most compounds without a hit are left out; they make up all but 4.8% or so of the library.

SMILES	CSC inhib	CHOP UPR activ	Mdm2 MdmX PPI	SKKanGAS inh	Beta apoptosis	UPR XBP1 act	Mdm2 MdmX conf	FLuc counter
C=CCOc1ccccc1CNc1ccc2c(c1)OCCO2	12	-4	64*	2	9	-4	65*	69*
CCOC(=O)c1ccc(NC(=O)c2cccc(S(=O)(=O)N3c4ccccc4CC3C)c2)s1 (stereo not drawn)	47	13	57*	36	36	10	33	.
O=S(=O)(c1ccc(Br)cc1)c1cnc2ccccc2n1	14	0	50*	6	-5	-3	14	.
CCc1nc(N2CCCCC2)c2oc3ccccc3c2n1	35	0	-9	8	-2	-1	.	.
C=CC[C@@H](CC(=O)N(CCO)Cc1ccccc1)C(=O)N[C@H](COC(=O)[C@@H](CC=C)Cc1ccc(F)cc1)Cc1c[nH]c2ccccc12	22	20	88*	.	-4	-1	6	.
CN1CCN(CC(=O)Nc2sc3c(c2C(=O)Nc2ccccc2)CCCC3)CC1	-9	1	40	-9	2	-3	.	.
COc1ccc(C2=NS(=O)(=O)N(C)C(C(=O)NCc3ccccn3)=C2)cc1OC	-1	-3	2	-1	-1	-1	.	.
O=S(=O)(CC(CN1CCCC1)N1CCCC1)c1ccc2ccccc2c1 (stereo not drawn)	7	11	75*	2	-3	-3	85*	56*
O=C(Nc1ccc(NC(=O)c2cccs2)cc1)c1ccccc1	10	4	-15	1	7	4	.	.
O=S(=O)(c1ccc(NC(=S)N/N=C/c2c3ccccc3cc3ccccc23)cc1)N1CCOCC1	7	2	58*	.	-1	4	9	.
COc1ccc(NC(=O)COC(=O)CCCOc2ccc(Cl)cc2Cl)cc1Cl	18	-4	-18	11	2	0	.	.
Oc1cccc(C2c3[nH]c4ccccc4c3CCN2Cc2ccc3c(c2)CCO3)c1 (stereo not drawn)	64	0	58*	3	0	7	43*	53*
O=C(NC1CCCc2c1cnn2-c1cc(F)cc(F)c1)c1ccccn1 (stereo not drawn)	-16	1	5	1	2	-1	.	.
O=C(Cc1ccc(S(=O)(=O)N2CCOCC2)s1)Nc1cc(Cl)ccc1Cl	.	0	16	.	3	-1	.	.
Cc1cccc(-c2nnn3c2nc(NCCc2ccc(S(N)(=O)=O)cc2)c2ccccc23)c1	-6	11	67*	7	4	19	50*	74*
COC(=O)c1c(-c2ccc(OC)cc2)oc2ccc(-c3ccc(OC)nc3)cc12	28	0	82*	8	16	-4	57*	45*
Cc1ccc(N=Nc2c(N)[nH]n3c(=O)cc(-c4ccccc4)nc23)cc1	.	1	50	.	6	2	.	.
NS(=O)(=O)c1ccc(CCNc2ncnc3sccc23)cc1	1	-2	15	-4	43	-1	.	.
Cn1c(=O)[nH]c(=O)c2c1nc(N1CCCCC1)n2CC(O)COc1ccccc1 (stereo not drawn)	-12	2	11	-2	-3	-3	.	.
COc1ccc(CN([C@H](CO)CC(C)C)S(=O)(=O)N(Cc2ccccc2)[C@H](CO)CC(C)C)cc1	.	6	62*	.	19	13	19	.
CCCCC[C@H](O)/C=C/[C@H]1CCC(=O)[C@@H]1CCCCCCC(=O)N1CCCCC1CO (stereo partly drawn)	19	2	60*	6	-2	6	44*	54*
C=CCc1cccc(/C=N/NC(=O)CCC(=O)Nc2ccc(C)cc2)c1O	9	-1	65*	7	90*	-1	65*	52*
COc1ccc(NC(=O)CSc2nc3sc(C)cc3c(=O)n2C)c(OC)c1	24	1	32	0	10	-1	.	.
COc1ccc(-c2cc3c(=O)n(CC(=O)NC4CCN(Cc5ccccc5)CC4)ncn3n2)cc1	-8	0	69*	-13	8	-3	13	.
Cc1occc1C(=O)N1CCN(C(c2ccccc2)c2ccccc2)CC1	1	-3	22	-1	-3	-2	.	.
SMILES	CSC inhib	CHOP UPR activ	Mdm2 MdmX PPI	SKKanGAS inh	Beta apoptosis	UPR XBP1 act	Mdm2 MdmX conf	FLuc counter
Cc1ccccc1[C@]1(C)ON(c2ccccc2C(F)(F)F)C1=O	55	8	80*	.	-12	7	46*	59*
COc1ccc(/C=C2\SC(=S)N(CCCCCC(=O)Nc3cc(C)on3)C2=O)cc1OC	-6	1	66*	3	6	5	13	.
CC(OC(=O)/C=C/c1ccc2ccccc2n1)C(=O)N(C)c1ccccc1 (stereo not drawn)	.	6	65*	.	2	0	35	56*
Cc1c(CC(=O)O)c(=O)oc2c(C)c(OCc3c(F)cccc3Cl)ccc12	-15	-1	17	8	-9	2	.	.
COc1ccc(N2CC(O)(c3ccc(OC(F)F)cc3)[N+]3=C2CCCC3)cc1 (stereo not drawn)	23	0	-4	-6	-2	7	.	.
CCOc1ccccc1NS(=O)(=O)c1ccc(-c2cnc(C3CC3)o2)cc1	17	2	73*	-13	45	3	56*	117*
CN(C)CCCNCC(=O)c1c(-c2ccccc2)n(C)c2ccccc12	-2	.	.	-3	-1	.	.	.
CCn1c(SCC(=O)Nc2ccc(C(C)=O)cc2)nc2c([nH]c3ccccc32)c1=O	12	7	62*	5	26	4	36	.
COc1ccc(/C=C2\SC(=S)N(CCCC(=O)Nc3ccc(O)cc3)C2=O)cc1	53	-7	76*	0	2	-2	66*	54*
